Consider three compounds from PMC11865470 (Communications Biology, 2025).

Holding throughout (test): whole-cell patch-clamp, off-target channel, 10 μM compound
In experiment [1] the target is NaV1.3 (Rattus norvegicus, UniProt P08104). The class given is cell-based. The following applies: vs 0.1% DMSO. The essentials: (§1)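 NaV channels, transiently transfected HEK293T cells, whole-cell, 16–24 h after seeding. Pipette (mM): 140 CsF, 1 EGTA, 10 NaCl, 10 HEPES, pH 7.4. Bath (mM): 140 NaCl, 5 KCl, 2 CaCl2, 1 MgCl2, 10 glucose, 10 HEPES, pH 7.4. Bath with 0.1% DMSO applied before 10 μM test compound. Inhibition ratios compared by unpaired t-test, n = 5.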

Experiment [2] has as its target T1, KV4.3 (Rattus norvegicus, UniProt Q62897).
T1 sequence (Q62897 1-611 isoform Q62897-3): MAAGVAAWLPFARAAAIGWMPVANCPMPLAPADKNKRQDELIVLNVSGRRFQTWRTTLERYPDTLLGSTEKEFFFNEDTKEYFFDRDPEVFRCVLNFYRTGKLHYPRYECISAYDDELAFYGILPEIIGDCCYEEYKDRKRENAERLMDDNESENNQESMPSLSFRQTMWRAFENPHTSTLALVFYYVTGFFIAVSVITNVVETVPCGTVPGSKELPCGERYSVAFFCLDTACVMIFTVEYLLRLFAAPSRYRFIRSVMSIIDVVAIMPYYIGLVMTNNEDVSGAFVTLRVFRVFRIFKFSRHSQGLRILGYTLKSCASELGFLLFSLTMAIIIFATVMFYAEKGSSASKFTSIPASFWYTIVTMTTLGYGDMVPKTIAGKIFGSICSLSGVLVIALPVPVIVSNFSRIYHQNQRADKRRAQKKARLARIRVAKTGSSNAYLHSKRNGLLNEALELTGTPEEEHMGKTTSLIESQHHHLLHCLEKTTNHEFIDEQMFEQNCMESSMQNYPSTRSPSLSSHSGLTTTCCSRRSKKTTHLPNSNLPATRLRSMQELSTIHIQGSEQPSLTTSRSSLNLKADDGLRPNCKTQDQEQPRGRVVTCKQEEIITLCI
The class given is cell-based. The procedure, abridged:
(§2)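 KV channels in transiently transfected HEK293T cells, whole-cell. Pipette (mM): 140 KCl, 2.5 MgCl2, 11 EGTA, 10 HEPES, pH 7.4. Bath (mM): 145 NaCl, 2.8 KCl, 2 CaCl2, 1 MgCl2, 10 glucose, 10 HEPES, pH 7.4. 0.1% DMSO bath applied, then 10 μM test compound. DMSO vs compound inhibition ratio compared by unpaired t-test, n = 5.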

Experiment [3] has as its target T2, Kir1.1 (Homo sapiens, UniProt P48048).
T2 sequence (P48048 1-391): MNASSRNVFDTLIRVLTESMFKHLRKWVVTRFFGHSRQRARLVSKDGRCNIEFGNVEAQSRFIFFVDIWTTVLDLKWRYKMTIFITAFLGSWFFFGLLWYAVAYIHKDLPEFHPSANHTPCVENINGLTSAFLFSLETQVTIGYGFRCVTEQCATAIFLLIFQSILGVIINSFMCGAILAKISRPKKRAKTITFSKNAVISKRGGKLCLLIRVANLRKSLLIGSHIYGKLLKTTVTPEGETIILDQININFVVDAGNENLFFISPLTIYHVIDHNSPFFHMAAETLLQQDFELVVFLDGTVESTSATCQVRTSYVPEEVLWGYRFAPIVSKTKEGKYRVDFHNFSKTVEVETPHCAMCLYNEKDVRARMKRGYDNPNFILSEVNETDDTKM
The experiment is classed as cell-based. The following applies: vs 0.1% DMSO. The essentials: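 Kir channels in transfected HEK293T cells, whole-cell. Pipette (mM): 135 KCl, 2 MgCl2, 10 HEPES, 1 EGTA, 4 Na2-ATP, pH 7.3. Bath (mM): 135 NaCl, 5 KCl, 1.5 CaCl2, 1 MgCl2, 10 HEPES, 10 glucose, pH 7.4. 0.1% DMSO bath applied before 10 μM test compound. Inhibition ratios compared by unpaired t-test, n = 5.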

The target in experiment [4] is CaV2.2 (Rattus norvegicus, UniProt Q02294). The class given is cell-based. The following applies: for sensitivity of channel to compound: vs 0.1% DMSO. The procedure, abridged: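 CaV channels in transfected HEK293T cells, whole-cell. Pipette (mM): 120 CsMeSO3, 2 Mg-ATP, 11 EGTA, 10 HEPES, pH 7.4. Bath (mM): 138 NaCl, 5.6 KCl, 2.6 CaCl2, 20 TEA-Cl, 5 glucose, 5 HEPES, pH 7.4. 0.1% DMSO bath applied before 10 μM test compound. Inhibition ratios compared by unpaired t-test, n = 5.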
Chain of CaV2.2 (Q02294 whole entry): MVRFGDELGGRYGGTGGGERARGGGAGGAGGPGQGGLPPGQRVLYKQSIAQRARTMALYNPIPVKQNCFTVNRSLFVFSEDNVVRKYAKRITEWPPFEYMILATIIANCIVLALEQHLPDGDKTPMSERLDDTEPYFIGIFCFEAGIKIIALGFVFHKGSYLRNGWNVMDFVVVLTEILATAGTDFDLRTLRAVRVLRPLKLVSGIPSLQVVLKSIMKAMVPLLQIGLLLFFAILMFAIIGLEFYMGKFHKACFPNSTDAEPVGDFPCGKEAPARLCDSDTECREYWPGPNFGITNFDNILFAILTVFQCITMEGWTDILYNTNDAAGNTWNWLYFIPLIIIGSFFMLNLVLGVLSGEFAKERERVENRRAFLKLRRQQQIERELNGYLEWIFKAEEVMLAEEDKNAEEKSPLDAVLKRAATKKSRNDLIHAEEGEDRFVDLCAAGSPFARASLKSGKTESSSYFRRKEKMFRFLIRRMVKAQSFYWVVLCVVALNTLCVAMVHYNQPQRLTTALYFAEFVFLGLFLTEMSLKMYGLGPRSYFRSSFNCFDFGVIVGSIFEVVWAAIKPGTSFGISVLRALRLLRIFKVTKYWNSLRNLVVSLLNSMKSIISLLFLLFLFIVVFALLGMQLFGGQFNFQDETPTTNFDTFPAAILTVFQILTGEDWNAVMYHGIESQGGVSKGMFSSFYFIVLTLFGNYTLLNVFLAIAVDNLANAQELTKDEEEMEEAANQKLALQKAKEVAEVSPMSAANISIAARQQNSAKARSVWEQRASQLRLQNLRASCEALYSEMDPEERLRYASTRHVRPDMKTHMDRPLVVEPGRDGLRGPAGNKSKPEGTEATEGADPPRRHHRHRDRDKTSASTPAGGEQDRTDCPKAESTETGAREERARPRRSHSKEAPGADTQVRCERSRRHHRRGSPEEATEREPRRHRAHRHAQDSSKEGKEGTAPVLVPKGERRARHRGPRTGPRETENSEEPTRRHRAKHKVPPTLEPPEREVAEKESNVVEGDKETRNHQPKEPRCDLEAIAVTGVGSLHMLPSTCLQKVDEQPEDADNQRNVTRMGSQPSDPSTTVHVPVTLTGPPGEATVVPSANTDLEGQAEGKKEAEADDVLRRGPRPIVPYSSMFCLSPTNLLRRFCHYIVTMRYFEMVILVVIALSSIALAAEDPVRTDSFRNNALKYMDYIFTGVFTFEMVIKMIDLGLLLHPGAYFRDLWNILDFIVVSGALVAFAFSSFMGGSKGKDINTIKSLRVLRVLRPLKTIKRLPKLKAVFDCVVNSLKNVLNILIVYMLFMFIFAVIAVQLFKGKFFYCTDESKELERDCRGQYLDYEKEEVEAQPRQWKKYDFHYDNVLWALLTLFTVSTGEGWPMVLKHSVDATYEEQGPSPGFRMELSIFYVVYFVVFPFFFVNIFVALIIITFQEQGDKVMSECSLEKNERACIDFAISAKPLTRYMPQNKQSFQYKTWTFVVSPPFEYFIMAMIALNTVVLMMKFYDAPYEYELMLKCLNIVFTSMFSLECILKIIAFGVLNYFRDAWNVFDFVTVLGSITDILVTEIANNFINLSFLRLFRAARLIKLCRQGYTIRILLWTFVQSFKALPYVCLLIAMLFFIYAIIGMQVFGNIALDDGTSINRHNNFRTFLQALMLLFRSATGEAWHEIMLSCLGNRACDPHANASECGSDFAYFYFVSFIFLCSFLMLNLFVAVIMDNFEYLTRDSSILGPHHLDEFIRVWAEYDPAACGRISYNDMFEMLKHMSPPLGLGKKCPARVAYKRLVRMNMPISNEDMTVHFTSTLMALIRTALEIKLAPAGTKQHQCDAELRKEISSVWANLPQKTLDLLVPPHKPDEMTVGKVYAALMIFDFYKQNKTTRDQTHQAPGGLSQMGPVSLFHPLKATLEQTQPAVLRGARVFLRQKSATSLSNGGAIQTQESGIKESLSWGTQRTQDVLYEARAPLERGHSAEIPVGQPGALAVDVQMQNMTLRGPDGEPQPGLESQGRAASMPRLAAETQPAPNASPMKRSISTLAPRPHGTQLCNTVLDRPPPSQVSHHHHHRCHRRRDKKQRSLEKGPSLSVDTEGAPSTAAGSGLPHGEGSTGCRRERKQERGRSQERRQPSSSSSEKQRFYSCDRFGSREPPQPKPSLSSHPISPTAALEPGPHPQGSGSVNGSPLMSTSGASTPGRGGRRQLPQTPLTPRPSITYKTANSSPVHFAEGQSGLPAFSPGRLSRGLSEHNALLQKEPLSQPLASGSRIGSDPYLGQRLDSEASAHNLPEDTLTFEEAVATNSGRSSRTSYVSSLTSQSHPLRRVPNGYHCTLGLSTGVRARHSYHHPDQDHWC

Experiment [5] has as its target NaV1.4 (Homo sapiens, UniProt P35499). The experiment is classed as cell-based. The following applies: for sensitivity of channel to compound: vs 0.1% DMSO. The procedure, abridged: as §1
Experiment [6] relates to KV2.1. The experiment is classed as cell-based, Mus musculus. The following applies: for sensitivity of channel to compound: vs 0.1% DMSO. The procedure, abridged:
as §2

The target in experiment [7] is KV1.3 (Homo sapiens, UniProt P22001). The class given is cell-based. The essentials:
as §2

Experiment [8] has as its target T3, KV4.2 (Rattus norvegicus, UniProt Q63881).
T3 sequence (Q63881 1-630): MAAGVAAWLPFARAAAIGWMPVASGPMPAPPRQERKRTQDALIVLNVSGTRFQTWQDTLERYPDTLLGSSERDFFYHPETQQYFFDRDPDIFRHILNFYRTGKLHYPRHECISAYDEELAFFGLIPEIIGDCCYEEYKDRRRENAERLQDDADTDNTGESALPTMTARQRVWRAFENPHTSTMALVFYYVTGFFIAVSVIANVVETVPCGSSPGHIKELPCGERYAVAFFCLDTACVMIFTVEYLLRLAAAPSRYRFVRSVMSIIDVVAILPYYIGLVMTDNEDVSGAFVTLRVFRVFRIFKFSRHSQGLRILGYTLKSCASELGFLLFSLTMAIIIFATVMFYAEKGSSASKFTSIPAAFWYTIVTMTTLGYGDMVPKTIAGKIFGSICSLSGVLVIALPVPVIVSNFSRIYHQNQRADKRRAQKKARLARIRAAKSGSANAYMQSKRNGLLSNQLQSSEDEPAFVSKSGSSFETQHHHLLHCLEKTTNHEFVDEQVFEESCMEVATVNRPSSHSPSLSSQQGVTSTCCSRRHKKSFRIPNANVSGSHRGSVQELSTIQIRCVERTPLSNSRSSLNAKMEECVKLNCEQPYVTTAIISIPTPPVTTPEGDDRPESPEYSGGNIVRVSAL
The experiment is classed as cell-based. The following applies: for sensitivity of channel to compound: vs 0.1% DMSO. The procedure, abridged: as §2

In experiment [9] the target is PAC (Homo sapiens, UniProt Q9H813). The experiment is classed as cell-based. The following applies: vs 0.1% DMSO. The essentials: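 PAC in transfected HEK293T cells, whole-cell. Pipette (mM): 135 CsCl, 1 MgCl2, 2 CaCl2, 10 HEPES, 5 EGTA, 4 Mg-ATP, pH 7.2. NaCl-based bath buffered with 10 mM HEPES (pH 7.3) or 5 mM Na3-citrate (pH 5.5). 0.1% DMSO bath applied before 10 μM test compound. Inhibition ratios compared by unpaired t-test, n = 5.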
Chain of PAC (Q9H813 whole entry): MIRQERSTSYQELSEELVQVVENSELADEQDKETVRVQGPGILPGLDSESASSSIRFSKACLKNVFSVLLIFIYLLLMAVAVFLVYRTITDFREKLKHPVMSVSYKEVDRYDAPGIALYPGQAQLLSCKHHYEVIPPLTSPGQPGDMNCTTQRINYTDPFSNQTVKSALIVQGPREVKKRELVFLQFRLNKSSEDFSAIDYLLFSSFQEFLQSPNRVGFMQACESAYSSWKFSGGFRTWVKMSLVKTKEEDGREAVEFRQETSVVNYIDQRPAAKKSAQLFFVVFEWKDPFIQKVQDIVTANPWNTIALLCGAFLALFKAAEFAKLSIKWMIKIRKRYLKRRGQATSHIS

Chain of KV1.3 (P22001 whole entry): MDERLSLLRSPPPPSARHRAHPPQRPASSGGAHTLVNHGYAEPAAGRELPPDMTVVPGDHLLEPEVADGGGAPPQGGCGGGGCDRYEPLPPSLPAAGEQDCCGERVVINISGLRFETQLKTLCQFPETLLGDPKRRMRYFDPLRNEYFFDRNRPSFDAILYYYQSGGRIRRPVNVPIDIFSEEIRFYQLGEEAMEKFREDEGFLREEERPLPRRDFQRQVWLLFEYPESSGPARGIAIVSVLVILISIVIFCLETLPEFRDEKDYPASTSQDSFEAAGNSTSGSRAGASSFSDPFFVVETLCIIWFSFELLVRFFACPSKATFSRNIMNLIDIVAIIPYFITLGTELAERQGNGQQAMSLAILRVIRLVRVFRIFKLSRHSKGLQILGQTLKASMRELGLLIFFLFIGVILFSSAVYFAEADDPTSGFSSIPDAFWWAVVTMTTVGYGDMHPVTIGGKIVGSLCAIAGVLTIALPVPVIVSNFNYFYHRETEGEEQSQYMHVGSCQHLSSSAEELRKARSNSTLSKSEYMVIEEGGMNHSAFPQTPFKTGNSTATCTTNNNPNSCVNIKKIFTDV
Chain of NaV1.4 (P35499 whole entry): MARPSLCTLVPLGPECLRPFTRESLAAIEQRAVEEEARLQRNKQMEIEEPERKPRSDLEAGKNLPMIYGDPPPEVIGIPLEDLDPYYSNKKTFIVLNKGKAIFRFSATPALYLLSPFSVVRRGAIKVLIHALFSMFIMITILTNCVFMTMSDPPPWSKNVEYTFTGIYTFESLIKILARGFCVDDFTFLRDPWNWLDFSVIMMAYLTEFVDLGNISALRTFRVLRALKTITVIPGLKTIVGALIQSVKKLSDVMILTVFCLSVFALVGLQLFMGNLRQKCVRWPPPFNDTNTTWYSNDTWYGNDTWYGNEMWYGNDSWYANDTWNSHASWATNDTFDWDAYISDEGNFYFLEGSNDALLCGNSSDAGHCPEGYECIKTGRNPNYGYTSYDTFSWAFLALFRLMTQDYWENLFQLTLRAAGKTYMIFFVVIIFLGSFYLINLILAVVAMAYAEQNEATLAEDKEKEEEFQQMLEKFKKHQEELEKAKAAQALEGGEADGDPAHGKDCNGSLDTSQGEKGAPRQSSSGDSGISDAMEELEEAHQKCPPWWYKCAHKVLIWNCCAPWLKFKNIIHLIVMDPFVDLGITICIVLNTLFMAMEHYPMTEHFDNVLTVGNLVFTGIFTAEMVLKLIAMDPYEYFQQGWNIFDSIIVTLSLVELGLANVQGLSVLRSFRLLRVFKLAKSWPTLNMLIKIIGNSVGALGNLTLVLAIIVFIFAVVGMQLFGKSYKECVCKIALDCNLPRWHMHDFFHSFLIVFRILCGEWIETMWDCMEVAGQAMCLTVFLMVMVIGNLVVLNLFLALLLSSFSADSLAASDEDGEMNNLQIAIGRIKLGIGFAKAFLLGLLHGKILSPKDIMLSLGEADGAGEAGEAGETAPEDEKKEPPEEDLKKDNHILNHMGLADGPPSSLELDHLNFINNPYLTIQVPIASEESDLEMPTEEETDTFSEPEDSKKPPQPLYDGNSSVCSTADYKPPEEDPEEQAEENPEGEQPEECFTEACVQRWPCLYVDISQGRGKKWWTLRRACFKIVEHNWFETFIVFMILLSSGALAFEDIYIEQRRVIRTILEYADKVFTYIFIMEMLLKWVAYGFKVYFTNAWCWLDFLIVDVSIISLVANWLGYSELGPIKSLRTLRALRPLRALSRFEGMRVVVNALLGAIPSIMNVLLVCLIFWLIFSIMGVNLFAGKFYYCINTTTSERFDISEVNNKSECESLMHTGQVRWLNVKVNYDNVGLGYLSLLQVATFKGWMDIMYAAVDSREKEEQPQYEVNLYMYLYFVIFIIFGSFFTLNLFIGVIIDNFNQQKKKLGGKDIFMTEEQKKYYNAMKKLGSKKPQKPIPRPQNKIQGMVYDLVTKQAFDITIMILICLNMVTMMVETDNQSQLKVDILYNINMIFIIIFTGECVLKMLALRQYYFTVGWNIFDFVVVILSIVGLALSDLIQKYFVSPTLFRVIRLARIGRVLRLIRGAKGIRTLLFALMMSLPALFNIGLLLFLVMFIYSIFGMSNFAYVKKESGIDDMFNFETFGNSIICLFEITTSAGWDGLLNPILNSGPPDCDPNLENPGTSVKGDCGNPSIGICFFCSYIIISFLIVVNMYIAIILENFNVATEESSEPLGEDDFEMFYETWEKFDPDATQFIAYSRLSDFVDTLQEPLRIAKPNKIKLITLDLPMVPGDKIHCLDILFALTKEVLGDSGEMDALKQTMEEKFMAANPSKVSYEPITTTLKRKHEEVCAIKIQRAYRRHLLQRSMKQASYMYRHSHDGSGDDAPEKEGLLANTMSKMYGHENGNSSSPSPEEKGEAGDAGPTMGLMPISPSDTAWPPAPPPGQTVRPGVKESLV

With `CC(C)c1noc2ncc(C(=O)c3ccccc3O)cc12` [HIMOP, (2-hydroxyphenyl)-(3-propan-2-yl-5-isoxazolo[5,4-b]pyridinyl)methanone], the “sensitivity of channel to compound” value in experiment [1], in experiment [3], in experiment [4], in [5], in [6] and in experiment [9] was “completely resistant” throughout. The inhibition ratio in [2] was determined as 12.9%; in experiment [7] it was 10.8%; in [8], 14.3%.
As for `Cc1ccc(C(=O)Nc2ccc3ccccc3c2)o1` [MFaN, 5-methyl-N-2-naphthyl-2-furamide], the “sensitivity of channel to compound” value in experiment [1], in experiment [3], in experiment [8] and in [9] was “completely resistant” throughout. Besides, the inhibition ratio is on record as 7.0% in experiment [2]; 7.9% in [4]; 7.0% in [5]; 20.0% in experiment [6]; 15.9% in experiment [7].
`Cc1cc(NC(=O)c2ccc(Br)o2)ccc1NC(=O)c1ccco1` [B2FAMP, 5-Bromo-N-[4-(2-furoylamino)-3-methylphenyl]-2-furamide]: the “sensitivity of channel to compound” value in [1], in experiment [2] (vs 0.1% DMSO), in experiment [3], in experiment [4], in [5] and in [6] was “completely resistant” each time. Also, the “sensitivity of channel to compound” value in [7] (vs 0.1% DMSO), in [8] and in experiment [9] was “completely resistant” in each case.
